Shown are actives, neighbours in structure and some others; about 3% of the full set was active somewhere.
SENP1 inh = human SENP1 catalytic domain inhibitors, primary screen, biochemical, FRET, uHTS. Sentrin-specific protease 1 (Homo sapiens), Q9P0U3. recombinant SENP1 catalytic domain, CyPet-SUMO1-YPet FRET cleavage. inhibition, % at 10 µM. 0.21% of 360,000 active;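 active means inhibition at least 30% at 10 µM, raw YFP signal under a set limit, fluorescence ratio 0.5 to 1.5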
Target sequence (Q9P0U3 419-644 limits assumed): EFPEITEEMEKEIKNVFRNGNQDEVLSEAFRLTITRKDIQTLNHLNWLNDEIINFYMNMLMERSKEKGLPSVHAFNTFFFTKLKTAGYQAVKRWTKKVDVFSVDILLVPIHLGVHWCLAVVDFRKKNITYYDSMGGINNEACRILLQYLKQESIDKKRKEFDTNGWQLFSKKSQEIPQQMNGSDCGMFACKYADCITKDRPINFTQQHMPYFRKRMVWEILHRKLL
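Test system: recombinant human SENP1 catalytic domain, His6-tagged / Medium: pH 8 Tris buffer with EDTA, NaCl, BME, BSA, NP40, catalase / Also added: SUMO1 FRET substrate flanked by Cypet and Ypet, 25 nM / Times: 50 min reaction at room temperature / Signal: FRET, CFP and YFP emission / Control set: no-enzyme low control and enzyme-plus-DMSO high control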
Myeloid diff 2 = induction of myeloid progenitor differentiation, primary screen, cell-based, flow cytometry, MLPCN library. 1% of 360,000 active. calls only at 10 µM. ER-HoxA9 myeloid progenitors, lysozyme-GFP differentiation. AID 624256, 2012;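 active means normalized GFP-positive differentiation at or above the plate's own cutoff, the solvent-only control mean plus 3 SD; inconclusive means no clear call, values can overlap the other calls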;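 further: cells exposed to compound for four days before flow analysis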
H9c2 protect = cardioprotection against H2O2-induced cell death, primary screen, uHTS, H9c2 cells, ATPLite luminescence | 0.63% of 360,000 active | protection from H2O2 cell death, % at 20 µM | H9c2 cardiomyocytes, H2O2 injury protection, 2 h | AID 588492, 2011;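 active means compounds giving at least 50% protection of heart cells from peroxide-induced death in the single-dose screen, raw or plate-pattern-corrected value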
HNF4A DNA FP = change in binding of human HNF4A to DNA, primary screen, biochemical, fluorescence polarization, FITC-DNA; 0.3% of 360,000 active; Hepatocyte nuclear factor 4-alpha (Homo sapiens), P41235; 1 h; activity change, % at 10 µM; in the data active means activity change above about 30%, passing the limit was not always enough
Granule exo inh = LAMP-1 surface exposure blockers, TALL-104 cells – cell-based, flow cytometry, MLPCN library, primary screen. TALL-104 LAMP-1 surface exposure; cells stimulated with thapsigargin and PMA. inhibition, % at 10 µM. 0.66% of 360,000 active. AID 651702, 2012;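 active means inhibition above about 55%, limit read from the data; inconclusive means no clear call, values can overlap the other calls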
Pemphigus Ab inh = inhibitors of pemphigus antibody binding to DSG3, primary screen, biochemical, bead-based, flow cytometry, scFv-GFP; DSG3-coupled beads, scFv-anti-DSG3-GFP binding; active compounds read low; 0.48% of 310,000 active; binding (percent of control), % at 10 µM; AID 588358, 2011; Desmoglein-3 (Homo sapiens), P32926;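 active means binding more than 3 SD below its plate's average and above zero; inconclusive means below that plate limit but binding exactly zero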;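 further: hits lower antibody fragment binding to DSG3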
Large screens that a line does not name were inactive; ! = not active in a repeat.

COc1ccc(NC(=O)c2cc(C3CCCCN3S(=O)(=O)c3ccc(C#N)cc3)on2)c(C)c1 (centres undefined)	none (no result: Pemphigus Ab inh)
CC1(C(=O)O)Sc2[nH]c(=O)sc2C2c3ccccc3OC(=O)C21 (centres undefined)	HNF4A DNA FP 39.1
Nc1nc(-c2ccccc2)cs1	none
O=C(NNC(=O)c1cc(Br)ccc1O)c1csc(N2CCOCC2)n1	H9c2 protect 66
CC(C)Cc1nc2oc3c(NCc4cccnc4)ncnc3c2c2c1CCC2	none
CC(=O)c1c(C)[nH]c(C(=O)OCC(=O)Nc2cc(C(F)(F)F)ccc2N2CCOCC2)c1C	Myeloid diff 2 active
CN(C)C(=O)CSc1nc2ccccc2c(=O)[nH]1	H9c2 protect 81
CCOc1ccc(NS(=O)(=O)c2cccc(C(=O)N(C)Cc3ccco3)c2)cc1	none (no result: Pemphigus Ab inh)
N=C1C(c2ccccc2)=C(O)CN1NC(=O)c1ccccc1	Myeloid diff 2 active
COc1ccc(-c2cc(C(F)(F)F)c(C#N)c(SCC(=O)O)n2)cc1	none
Cc1cccc(C(=O)Oc2c(Br)cc(Br)cc2/C=N/NC(=O)c2ccncc2)c1	none (no result: Pemphigus Ab inh)
CC(=O)Oc1ccc2c(=O)c(Oc3ccccc3)c(C)oc2c1OC(C)=O	H9c2 protect 64.6
Cc1cccnc1Nc1nc(-c2ccc(O)c(O)c2)cs1	H9c2 protect 65
CCCCNC(=S)Nc1ccccc1Cc1ccccc1	Pemphigus Ab inh 96
CCCn1nc(C(=O)Nc2cc(OCC)c(N3CCOCC3)cc2OCC)c2ccccc2c1=O	H9c2 protect 56.3
NC(=O)C1CC(=O)N(CCc2ccc(F)cc2)C1 (centres undefined)	none
CCCCn1c(N)c(N(CCOC)C(=O)c2sc3cc(F)ccc3c2Cl)c(=O)[nH]c1=O	none
CCOC(=O)CN1C(=O)C(=O)N(Cc2c(C)cc(C)cc2C)C1=O	Myeloid diff 2 active
O=C(CNC(=O)c1nc[nH]c1C(=O)NCC(=O)OCc1ccccc1)OCc1ccccc1	H9c2 protect 96
COc1ccc(NC(=O)c2cc(-c3ccccc3Cl)on2)cc1	none
CCCc1cc(=O)oc2cc(C)cc(OCC(=O)Nc3ccccn3)c12	none (no result: Pemphigus Ab inh)
COc1ccc(C=O)cc1COc1ccc(F)cc1F	none (no result: Pemphigus Ab inh)
CCOC(=O)c1c(-c2ccc(C)cc2)csc1NC(=O)c1ccc(N2C(=O)CCC2=O)cc1	none
O=C(NCC(=O)N(Cc1cccs1)C(C(=O)NC1CCCCC1)c1ccco1)c1ccco1 (centres undefined)	H9c2 protect 77
N=c1n(Cc2ccccc2Cl)c2ccccc2n1CC(O)c1ccco1 (centres undefined)	HNF4A DNA FP 61
CN(C)C(=O)C1C2NC(=S)N(c3ccc(Cl)cc3)C1(C)Oc1ccc(Cl)cc12 (centres undefined)	none
Cc1nc(SCc2ccc(Cl)c(Cl)c2)n[nH]1	HNF4A DNA FP 117.8
COC(=O)c1cc2ccsc2n1CC(=O)N1CCCc2ccccc21	none
COc1cc2ccnc(C=O)c2cc1OC	Myeloid diff 2 inconclusive, H9c2 protect 56.1
Cc1cc(C)nc(N/N=C/c2cc3c(cc2[N+](=O)[O-])OCO3)n1	none
Cc1c(/C=N/NC(=O)c2ccccc2O)c2ccccn2c1C(=O)c1ccc(F)cc1	Granule exo inh 78
C/C(=N\NC(=O)c1cc(C2CC2)nc2ccccc12)c1ccc(O)cc1O	Myeloid diff 2 inconclusive, H9c2 protect 51
O=C(CCN1CCN(c2ccccc2)CC1)N/N=C/c1ccccc1O	H9c2 protect 55
COc1ccc(/C=N/NC(=O)CNC(=O)/C=C/c2ccccc2OC)cc1	Myeloid diff 2 active
O=Cc1cc(N=Nc2ccccc2Cl)ccc1O	Granule exo inh 62.4
COC(=O)c1ccc(Cn2nnc3c(=O)[nH]c(C4CCN(S(=O)(=O)c5ccc(F)cc5)CC4)nc32)cc1	none (no result: Pemphigus Ab inh)
CC1C(=O)N2CCCc3cc(S(=O)(=O)N(C)CCC#N)cc1c32 (centres undefined)	none (no result: Pemphigus Ab inh)
N#Cc1ccc(CSc2nnc(Cc3cccs3)n2Cc2ccco2)cc1	none
Cc1nn(CC(=O)N(C)c2c(N)n(Cc3ccccc3)c(=O)[nH]c2=O)c(C)c1[N+](=O)[O-]	none (no result: Pemphigus Ab inh)
O[C@H]1CN(Cc2cccs2)[C@@H](c2ccccc2)C[C@@H]1n1cc(-c2ccc(F)cc2)nn1	none (no result: Pemphigus Ab inh)
COc1cccc(NC(=S)/C(=C(\[O-])c2cc(C)n(-c3ccccc3F)c2C)[n+]2ccc(N(C)C)cc2)c1	none
Cc1cccc(C)c1NC(=O)CN(C)C(=O)C1=COCCO1	none (no result: Pemphigus Ab inh)
CCc1ccc(/C=C2\SC(=S)N(CCCC(=O)N3CCCC3)C2=O)cc1	none
CCCCCCC(C)n1[nH]c(=O)c2c(C)cc(C)nc21 (centres undefined)	none
CC(C)(CNC(=O)c1ccc(-c2cccc(C(F)(F)F)c2)o1)N1CCOCC1	none
C[C@H](CO)N1C[C@H](C)[C@@H](CN(C)C(=O)Nc2ccc(F)cc2)Oc2ccc(NS(C)(=O)=O)cc2C1=O	Myeloid diff 2 active
COc1ccc(/C=N/NC(=O)c2cc(-c3ccc4c(c3)OCO4)n[nH]2)cc1OC	H9c2 protect 65.1 (no result: Pemphigus Ab inh)
CCOC(CCn1c(SCc2cccc([N+](=O)[O-])c2)nc2ccccc2c1=O)OCC	Myeloid diff 2 active
CCN1CCN(CCCNC(=O)C2c3ccccc3C(=O)N(c3ccc(OC)cc3)C2c2ccc(OC)cc2)CC1 (centres undefined)	none
CN1CCC[C@@H]1CCNC(=O)c1cccc2c1C(=O)c1ccc(N3CCCC3)cc1S2(=O)=O	HNF4A DNA FP 63.0
Cc1c(CNC(=O)C2CCC(=O)N(CCc3ccccc3)C2)cnn1C (centres undefined)	Myeloid diff 2 inconclusive
N#C/C(=C/c1ccc(Sc2nc3ccccc3[nH]2)o1)c1cccc(Br)c1	none
O=C(O)c1ccccc1Cc1ccc2c(c1)CCCC2	none
O=C(O)c1ccc(/C=C2\SC(=S)N(NC(=O)c3ccccc3[N+](=O)[O-])C2=O)cc1	none
COc1cccc(CN(C)C(=O)c2cccc(OCc3ccccc3)c2)c1	none (no result: Pemphigus Ab inh)
O=c1cc(-c2ccc([N+](=O)[O-])cc2)c2ccc(O)cc2o1	H9c2 protect 60.5
OCCNc1nc2ccccc2n1CC(O)c1ccccc1 (centres undefined)	HNF4A DNA FP 120.3
O=C(NCc1ccc(OC(F)(F)F)cc1)c1cccc2c1C(=O)c1ccc(N3CCC(Cc4ccccc4)CC3)cc1S2(=O)=O	Myeloid diff 2 active
COc1ccc(N(C(=O)CNC(=O)c2cccs2)C(C(=O)NCC2CCCO2)c2ccccc2)cc1 (centres undefined)	none

Screening results as filed in PubChem BioAssay.
